Experimental data from ChEMBL document CHEMBL1155099, “Natural products in parallel synthesis: triazole libraries of nonactic acid” (2008).
Active and inactive are the calls of the source.

Key:
Format in all cases: functional, organism-based
Bacillus anthracis = test: Antibacterial activity against Bacillus anthracis at 1mM by almar blue dye reduction assay
Bacillus cereus = test: Antibacterial activity against Bacillus cereus at 1 mM by almar blue dye reduction assay
Procedure, shortened: (§1)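 Single-point primary screen at 1 mM using Alamar Blue dye reduction as the growth read-out.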

Bacillus subtilis = test: Antibacterial activity against Bacillus subtilis at 1 mM by almar blue dye reduction assay; procedure, shortened: as §1
Staphylococcus aureus = test: Antibacterial activity against Staphylococcus aureus at 1 mM by almar blue dye reduction assay; procedure, shortened: as §1
Escherichia coli = test: Antibacterial activity against Escherichia coli at 1 mM by almar blue dye reduction assay; procedure, shortened: as §1
Pseudomonas aeruginosa = test: Antibacterial activity against Pseudomonas aeruginosa at 1 mM by almar blue dye reduction assay; procedure, shortened: as §1
Candida albicans = test: Antifungal activity against Candida albicans at 1 mM by almar blue dye reduction assay; procedure, shortened: as §1
Cryptococcus neoformans = test: Antifungal activity against Cryptococcus neoformans at 1 mM by almar blue dye reduction assay; procedure, shortened: as §1
Saccharomyces cerevisiae = test: Antifungal activity against Saccharomyces cerevisiae at 1 mM by almar blue dye reduction assay; procedure, shortened: as §1

Measured: Activity

CC(C)NC(=O)[C@H](C)[C@H]1CC[C@@H](C[C@@H](C)n2cc(C#CCC3CCCC3)nn2)O1
inactive: all assays above

C[C@H](CC1CCC([C@@H](C)C(=O)N(C)Cc2ccccc2)O1)n1cc(C#CCOC(=O)OCc2ccccc2)nn1 (single isomer, unassigned)
inactive: all assays above

C[C@H](C[C@@H]1CC[C@H]([C@@H](C)C(=O)N(C)Cc2ccccc2)O1)n1cc(C#CCN2CCN(c3ccccc3)CC2)nn1
inactive: all assays above

CCC(=O)OCC#Cc1cn([C@H](C)CC2CCC([C@@H](C)C(=O)N3CCN(CC4CCCO4)CC3)O2)nn1 (single isomer, unassigned)
inactive: all assays above

CC(C)NC(=O)[C@H](C)[C@H]1CC[C@@H](C[C@@H](C)n2cc(C#CCc3ccccc3)nn2)O1
inactive: all assays above

CCN(CC)C(=O)[C@H](C)[C@H]1CC[C@@H](C[C@@H](C)n2cc(C#CCOc3ccc(Br)cc3)nn2)O1
inactive: all assays above

C[C@H](C[C@@H]1CC[C@H]([C@@H](C)C(=O)N2CCN(CC3CCCO3)CC2)O1)n1cc(C#CCN2CCOCC2)nn1 (stereo partly drawn)
inactive: all assays above
